Source: the RNAGym collection of RNA variant scans (doi:10.1002/anie.201605470)

B1: Osa-1-4 twister ribozyme (parent)
chain: CCGCCUAACACUGCCAAUGCCGGUCCCAAGCCCGGAUAAAAGUGGAGGGGGCGG

Variants of: B1
Assay: self-cleavage, relative activity (ratio to wild type); higher = more cleavage; co-transcriptional
In short: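 In vitro transcription at 37 °C for 2 h allowed the twister ribozyme to cleave itself as it was made. Its 54-nucleotide Oryza sativa template had been synthesised with 97 % wild-type base and 1 % of each other base at the 48 positions downstream of the cleavage site. A template-switching oligonucleotide was used for reverse transcription, followed by PCR amplification and deep sequencing. Whether reads carried upstream sequence set the cleavage status, and relative activity is the fraction cleaved normalised to wild type.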

First: CCGCCUAACACUGACAAUGCCGGUCCCAAGCCCGAAUAAAAGUGGAGGGGGCGG
Second: CCGCCUAACACUGACAAUGCCGGUCCCAAGCCCGCAUAAAAGUGGAGGGGGCGG
The self-cleavage of the first is higher: 0.12 for the first, 0.05 for the second.

Compared with CCGCCUAACACUGACAAUGCCGGUCCCAAGCCCGUAUAAAAGUGGAGGGGGCGG, CCGCCUAACACUGACAAUGCCGGUCCCAAGCCCGGAUAAAAAUGGAGGGGGCGG is lower in self-cleavage: 0.09 for the first, 0.05 for the second.

First: CCGCCUAACACUGACAAUGCCGGUCCCAAGCCCGGAUAAAACUGGAGGGGGCGG
Second: CCGCCUAACACUGACAAUGCCGGUCCCAAGCCCGGAUAAAAUUGGAGGGGGCGG
The self-cleavage of the first is higher: 0.05 for the first, 0.03 for the second.

Compared with CCGCCUAACACUGACAAUGCCGGUCCCAAGCCCGGAUAAAAGUAGAGGGGGCGG, CCGCCUAACACUGACAAUGCCGGUCCCAAGCCCGGAUAAAAGUCGAGGGGGCGG is lower in self-cleavage: 0.07 for the first, 0.06 for the second.

Going from CCGCCUAACACUGACAAUGCCGGUCCCAAGCCCGGAUAAAAGUUGAGGGGGCGG to CCGCCUAACACUGACAAUGCCGGUCCCAAGCCCGGAUAAAAGUGAAGGGGGCGG, the self-cleavage falls from 0.05 to 0.04.

First: CCGCCUAACACUGACAAUGCCGGUCCCAAGCCCGGAUAAAAGUGCAGGGGGCGG
Second: CCGCCUAACACUGACAAUGCCGGUCCCAAGCCCGGAUAAAAGUGUAGGGGGCGG
The self-cleavage of the first is lower: 0.01 for the first, 0.03 for the second.

Compared with CCGCCUAACACUGACAAUGCCGGUCCCAAGCCCGGAUAAAAGUGGAAGGGGCGG, CCGCCUAACACUGACAAUGCCGGUCCCAAGCCCGGAUAAAAGUGGACGGGGCGG is lower in self-cleavage: 0.04 for the first, 0.03 for the second.

Going from CCGCCUAACACUGACAAUGCCGGUCCCAAGCCCGGAUAAAAGUGGAUGGGGCGG to CCGCCUAACACUGACAAUGCCGGUCCCAAGCCCGGAUAAAAGUGGAGAGGGCGG, the self-cleavage falls from 0.05 to 0.02.

CCGCCUAACACUGACAAUGCCGGUCCCAAGCCCGGAUAAAAGUGGAGCGGGCGG and CCGCCUAACACUGACAAUGCCGGUCCCAAGCCCGGAUAAAAGUGGAGUGGGCGG are the same in self-cleavage: 0.02 for the first, 0.02 for the second.

First: CCGCCUAACACUGACAAUGCCGGUCCCAAGCCCGGAUAAAAGUGGAGGAGGCGG
Second: CCGCCUAACACUGACAAUGCCGGUCCCAAGCCCGGAUAAAAGUGGAGGCGGCGG
The self-cleavage of the first is higher: 0.02 for the first, 0.01 for the second.

Compared with CCGCCUAACACUGACAAUGCCGGUCCCAAGCCCGGAUAAAAGUGGAGGUGGCGG, CCGCCUAACACUGACAAUGCCGGUCCCAAGCCCGGAUAAAAGUGGAGGGAGCGG is higher in self-cleavage: 0.03 for the first, 0.09 for the second.

Going from CCGCCUAACACUGACAAUGCCGGUCCCAAGCCCGGAUAAAAGUGGAGGGCGCGG to CCGCCUAACACUGACAAUGCCGGUCCCAAGCCCGGAUAAAAGUGGAGGGUGCGG, the self-cleavage falls from 0.08 to 0.07.

Going from CCGCCUAACACUGACAAUGCCGGUCCCAAGCCCGGAUAAAAGUGGAGGGGACGG to CCGCCUAACACUGACAAUGCCGGUCCCAAGCCCGGAUAAAAGUGGAGGGGCCGG, the self-cleavage falls from 0.06 to 0.02.

First: CCGCCUAACACUGACAAUGCCGGUCCCAAGCCCGGAUAAAAGUGGAGGGGUCGG
Second: CCGCCUAACACUGACAAUGCCGGUCCCAAGCCCGGAUAAAAGUGGAGGGGGCAG
The self-cleavage of the first is lower: 0.04 for the first, 0.06 for the second.

Compared with CCGCCUAACACUGACAAUGCCGGUCCCAAGCCCGGAUAAAAGUGGAGGGGGCCG, CCGCCUAACACUGACAAUGCCGGUCCCAAGCCCGGAUAAAAGUGGAGGGGGCUG is higher in self-cleavage: 0.02 for the first, 0.05 for the second.

Compared with CCGCCUAACACUGACAAUGCCGGUCCCAAGCCCGGAUAAAAGUGGAGGGGGCGA, CCGCCUAACACUGACAAUGCCGGUCCCAAGCCCGGAUAAAAGUGGAGGGGGCGC is lower in self-cleavage: 0.1 for the first, 0.06 for the second.

First: CCGCCUAACACUGACAAUGCCGGUCCCAAGCCCGGAUAAAAGUGGAGGGGGCGU
Second: CCGCCUAACACAGACAAUGCCGGUCCCAAGCCCGGAUAAAAGUGGAGGGGGCGG
The self-cleavage of the first is higher: 0.22 for the first, 0.08 for the second.

Going from CCGCCUAACACCGACAAUGCCGGUCCCAAGCCCGGAUAAAAGUGGAGGGGGCGG to CCGCCUAACACGGACAAUGCCGGUCCCAAGCCCGGAUAAAAGUGGAGGGGGCGG, the self-cleavage rises from 0.05 to 0.06.

First: CCGCCUAACACUGACAAAGCCGGUCCCAAGCCCGGAUAAAAGUGGAGGGGGCGG
Second: CCGCCUAACACUGACAACGCCGGUCCCAAGCCCGGAUAAAAGUGGAGGGGGCGG
The self-cleavage of the first is lower: 0.09 for the first, 0.11 for the second.

Going from CCGCCUAACACUGACAAGGCCGGUCCCAAGCCCGGAUAAAAGUGGAGGGGGCGG to CCGCCUAACACUGACAAUGCCGGACCCAAGCCCGGAUAAAAGUGGAGGGGGCGG, the self-cleavage falls from 0.11 to 0.03.

First: CCGCCUAACACUGACAAUGCCGGCCCCAAGCCCGGAUAAAAGUGGAGGGGGCGG
Second: CCGCCUAACACUGACAAUGCCGGGCCCAAGCCCGGAUAAAAGUGGAGGGGGCGG
The self-cleavage of the first is higher: 0.04 for the first, 0.02 for the second.

First: CCGCCUAACACUGACAAUGCCGGUCCCAAGCCCGGAAAAAAGUGGAGGGGGCGG
Second: CCGCCUAACACUGACAAUGCCGGUCCCAAGCCCGGACAAAAGUGGAGGGGGCGG
The self-cleavage of the first is lower: 0.07 for the first, 0.12 for the second.

Compared with CCGCCUAACACUGACAAUGCCGGUCCCAAGCCCGGAGAAAAGUGGAGGGGGCGG, CCGCCUAACACUGACAAUGCCGGUCCCAAGCCCGGAUAAAAGAGGAGGGGGCGG is lower in self-cleavage: 0.15 for the first, 0.06 for the second.

Going from CCGCCUAACACUGACAAUGCCGGUCCCAAGCCCGGAUAAAAGCGGAGGGGGCGG to CCGCCUAACACUGACAAUGCCGGUCCCAAGCCCGGAUAAAAGGGGAGGGGGCGG, the self-cleavage rises from 0.06 to 0.07.

CCGCCUAACACUGGCAAUGCCGGUCCCAAGCCCGGAUAAAAGUGGAGGGGGCGG showed a self-cleavage of 0.21.
